Laboratory results as given in ChEMBL document CHEMBL1154713, “Molecular iodine promoted synthesis of new pyrazolo[3,4-d]pyrimidine derivatives as potential antibacterial agents” (2010).

Tests used:
Type in all cases: functional
[1] = Antibacterial activity against Escherichia coli HB101 BA 7601C at 100 ug/ml after 24 hrs by disk diffusion sensitivity assay; conditions: read-out: IZ
Summary of the method: (§1)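 Disc diffusion on Mueller–Hinton agar poured 5 mm deep, swabbed with 1.2 × 10⁸ CFU/mL bacterial suspension (0.5 McFarland). Compounds dissolved in DMF, diluted with ethanol to 100–600 µg/mL solutions, loaded onto 6.25 mm filter-paper discs. Discs placed in triplicate, incubated 24 h at 37 °C. Average inhibition zone reported, maximum across concentrations shown. Streptomycin used as standard.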

[2] = test system: Bacillus subtilis; experiment: Antibacterial activity against Bacillus subtilis PTCC 1365 at 100 ug/ml after 24 hrs by disk diffusion sensitivity assay; conditions: PTCC 1365, 24 h, read-out: IZ; summary of the method: as §1
[3] = test system: Pseudomonas aeruginosa; experiment: Antibacterial activity against Pseudomonas aeruginosa PTCC 1431 at 100 ug/ml after 24 hrs by disk diffusion sensitivity assay; conditions: PTCC 1431, 24 h, read-out: IZ; summary of the method: as §1
[4] = test system: Staphylococcus aureus; experiment: Antibacterial activity against Staphylococcus aureus PTCC 1074 at 100 ug/ml after 24 hrs by disk diffusion sensitivity assay; conditions: PTCC 1074, 24 h, read-out: IZ; summary of the method: as §1
[5] = test system: Staphylococcus aureus; experiment: Antibacterial activity against Staphylococcus aureus PTCC 1074 at 400 ug/ml after 24 hrs by disk diffusion sensitivity assay; conditions: PTCC 1074, 24 h, read-out: IZ; summary of the method: as §1
[6] = test system: Bacillus subtilis; experiment: Antibacterial activity against Bacillus subtilis PTCC 1365 at 400 ug/ml after 24 hrs by disk diffusion sensitivity assay; conditions: PTCC 1365, 24 h, read-out: IZ; summary of the method: as §1
[7] = test system: Pseudomonas aeruginosa; experiment: Antibacterial activity against Pseudomonas aeruginosa PTCC 1431 at 400 ug/ml after 24 hrs by disk diffusion sensitivity assay; conditions: PTCC 1431, 24 h, read-out: IZ; summary of the method: as §1
[8] = Antibacterial activity against Escherichia coli HB101 BA 7601C at 400 ug/ml after 24 hrs by disk diffusion sensitivity assay; conditions: read-out: IZ; summary of the method: as §1
[9] = test system: Bacillus subtilis; experiment: Antibacterial activity against Bacillus subtilis PTCC 1365 at 300 ug/ml after 24 hrs by disk diffusion sensitivity assay; conditions: PTCC 1365, 24 h, read-out: IZ; summary of the method: as §1
[10] = test system: Pseudomonas aeruginosa; experiment: Antibacterial activity against Pseudomonas aeruginosa PTCC 1431 at 300 ug/ml after 24 hrs by disk diffusion sensitivity assay; conditions: PTCC 1431, 24 h, read-out: IZ; summary of the method: as §1
[11] = Antibacterial activity against Escherichia coli HB101 BA 7601C at 300 ug/ml after 24 hrs by disk diffusion sensitivity assay; conditions: read-out: IZ; summary of the method: as §1
[12] = test system: Staphylococcus aureus; experiment: Antibacterial activity against Staphylococcus aureus PTCC 1074 at 300 ug/ml after 24 hrs by disk diffusion sensitivity assay; conditions: PTCC 1074, 24 h, read-out: IZ; summary of the method: as §1
[13] = test system: Pseudomonas aeruginosa; experiment: Antibacterial activity against Pseudomonas aeruginosa PTCC 1431 at 200 ug/ml after 24 hrs by disk diffusion sensitivity assay; conditions: PTCC 1431, 24 h, read-out: IZ; summary of the method: as §1
[14] = test system: Staphylococcus aureus; experiment: Antibacterial activity against Staphylococcus aureus PTCC 1074 at 200 ug/ml after 24 hrs by disk diffusion sensitivity assay; conditions: PTCC 1074, 24 h, read-out: IZ; summary of the method: as §1
[15] = Antibacterial activity against Escherichia coli HB101 BA 7601C at 200 ug/ml after 24 hrs by disk diffusion sensitivity assay; conditions: read-out: IZ; summary of the method: as §1
[16] = test system: Bacillus subtilis; experiment: Antibacterial activity against Bacillus subtilis PTCC 1365 at 200 ug/ml after 24 hrs by disk diffusion sensitivity assay; conditions: PTCC 1365, 24 h, read-out: IZ; summary of the method: as §1
[17] = test system: Staphylococcus aureus; experiment: Antibacterial activity against Staphylococcus aureus PTCC 1074 at 500 ug/ml after 24 hrs by disk diffusion sensitivity assay; conditions: PTCC 1074, 24 h, read-out: IZ; summary of the method: as §1
[18] = test system: Pseudomonas aeruginosa; experiment: Antibacterial activity against Pseudomonas aeruginosa PTCC 1431 at 500 ug/ml after 24 hrs by disk diffusion sensitivity assay; conditions: PTCC 1431, 24 h, read-out: IZ; summary of the method: as §1
[19] = test system: Bacillus subtilis; experiment: Antibacterial activity against Bacillus subtilis PTCC 1365 at 500 ug/ml after 24 hrs by disk diffusion sensitivity assay; conditions: PTCC 1365, 24 h, read-out: IZ; summary of the method: as §1
[20] = Antibacterial activity against Escherichia coli HB101 BA 7601C at 500 ug/ml after 24 hrs by disk diffusion sensitivity assay; conditions: read-out: IZ; summary of the method: as §1
[21] = test system: Bacillus subtilis; experiment: Antibacterial activity against Bacillus subtilis PTCC 1365 at 10 ug/ml after 24 hrs by disk diffusion sensitivity assay; conditions: PTCC 1365, 24 h, read-out: IZ
[22] = Antibacterial activity against Escherichia coli HB101 BA 7601C at 10 ug/ml after 24 hrs by disk diffusion sensitivity assay; conditions: read-out: IZ
[23] = test system: Pseudomonas aeruginosa; experiment: Antibacterial activity against Pseudomonas aeruginosa PTCC 1431 at 10 ug/ml after 24 hrs by disk diffusion sensitivity assay; conditions: PTCC 1431, 24 h, read-out: IZ
[24] = test system: Staphylococcus aureus; experiment: Antibacterial activity against Staphylococcus aureus PTCC 1074 at 10 ug/ml after 24 hrs by disk diffusion sensitivity assay; conditions: PTCC 1074, 24 h, read-out: IZ

SMILES: O=c1[nH]c(-c2ccc(Br)cc2)nc2c1cnn2-c1ccc([N+](=O)[O-])cc1[N+](=O)[O-]
- zone of inhibition at 100 µg/mL [1]: 17 mm
- zone of inhibition at 100 µg/mL [2]: 9 mm
- zone of inhibition at 100 µg/mL [3]: 10 mm
- zone of inhibition at 100 µg/mL [4]: 9 mm

SMILES: O=c1[nH]c(-c2ccc(Cl)cc2)nc2c1cnn2-c1ccc([N+](=O)[O-])cc1[N+](=O)[O-]
- zone of inhibition at 400 µg/mL [5]: 8.5 mm
- zone of inhibition at 400 µg/mL [6]: 15 mm
- zone of inhibition at 400 µg/mL [7]: 8 mm
- zone of inhibition at 400 µg/mL [8]: 10.5 mm

SMILES: O=c1[nH]c(-c2ccc([N+](=O)[O-])cc2)nc2c1cnn2-c1ccc([N+](=O)[O-])cc1[N+](=O)[O-]
- zone of inhibition at 300 µg/mL [9]: 9 mm
- zone of inhibition at 300 µg/mL [10]: 13.5 mm
- zone of inhibition at 300 µg/mL [11]: 9 mm
- zone of inhibition at 300 µg/mL [12]: 8.5 mm

SMILES: Cc1ccc(-c2nc3c(cnn3-c3ccc([N+](=O)[O-])cc3[N+](=O)[O-])c(=O)[nH]2)cc1
- zone of inhibition at 200 µg/mL [13]: 7.5 mm
- zone of inhibition at 200 µg/mL [14]: 13 mm
- zone of inhibition at 200 µg/mL [15]: 9 mm
- zone of inhibition at 200 µg/mL [16]: 9 mm

SMILES: COc1ccc(-c2nc3c(cnn3-c3ccc([N+](=O)[O-])cc3[N+](=O)[O-])c(=O)[nH]2)cc1
- zone of inhibition at 100 µg/mL [1]: 9.5 mm
- zone of inhibition at 100 µg/mL [2]: 10 mm
- zone of inhibition at 100 µg/mL [3]: 12.5 mm
- zone of inhibition at 100 µg/mL [4]: 10 mm

SMILES: O=c1[nH]c(-c2cccc(O)c2)nc2c1cnn2-c1ccc([N+](=O)[O-])cc1[N+](=O)[O-]
- zone of inhibition at 500 µg/mL [17]: 16 mm
- zone of inhibition at 500 µg/mL [18]: 9.5 mm
- zone of inhibition at 500 µg/mL [19]: 12 mm
- zone of inhibition at 500 µg/mL [20]: 12 mm

SMILES: O=c1[nH]c(-c2ccccc2)nc2c1cnn2-c1ccc([N+](=O)[O-])cc1[N+](=O)[O-]
- zone of inhibition at 400 µg/mL [5]: 9 mm
- zone of inhibition at 400 µg/mL [6]: 10 mm
- zone of inhibition at 400 µg/mL [7]: 9.5 mm
- zone of inhibition at 400 µg/mL [8]: 15 mm

SMILES: O=c1[nH]c(-c2cccc([N+](=O)[O-])c2)nc2c1cnn2-c1ccc([N+](=O)[O-])cc1[N+](=O)[O-]
- zone of inhibition at 400 µg/mL [5]: 15 mm
- zone of inhibition at 400 µg/mL [6]: 11 mm
- zone of inhibition at 400 µg/mL [7]: 9 mm
- zone of inhibition at 400 µg/mL [8]: 8 mm

SMILES: O=c1[nH]c(-c2ccccc2O)nc2c1cnn2-c1ccc([N+](=O)[O-])cc1[N+](=O)[O-]
- zone of inhibition at 500 µg/mL [17]: 9 mm
- zone of inhibition at 500 µg/mL [18]: 16 mm
- zone of inhibition at 500 µg/mL [19]: 9 mm
- zone of inhibition at 500 µg/mL [20]: 7 mm

SMILES: COc1cccc(-c2nc3c(cnn3-c3ccc([N+](=O)[O-])cc3[N+](=O)[O-])c(=O)[nH]2)c1
- zone of inhibition at 100 µg/mL [1]: 11.5 mm
- zone of inhibition at 100 µg/mL [2]: 8 mm
- zone of inhibition at 100 µg/mL [3]: 12.5 mm
- zone of inhibition at 100 µg/mL [4]: 9 mm

SMILES: CN[C@@H]1[C@H](O[C@H]2[C@H](O[C@H]3[C@H](O)[C@@H](O)[C@H](N=C(N)N)[C@@H](O)[C@@H]3N=C(N)N)O[C@@H](C)[C@]2(O)C=O)O[C@@H](CO)[C@H](O)[C@H]1O [STREPTOMYCIN]
- zone of inhibition at 10 µg/mL [21]: 10 mm
- zone of inhibition at 10 µg/mL [22]: 17 mm
- zone of inhibition at 10 µg/mL [23]: 10 mm
- zone of inhibition at 10 µg/mL [24]: 15 mm
